Experimental data reported in ChEMBL document CHEMBL1811844, “Design, synthesis, and biological evaluation of triazolo-pyrimidine derivatives as novel inhibitors of hepatitis B virus surface antigen (HBsAg) secretion” (J Med Chem, 2011).

How the values were obtained:
Mus musculus [1] = test: Toxicity in HBV infected transgenic 1.3.32 mouse assessed as change in serum globulin level at 7.9 to 25 mg/kg, po qd for 14 days; format: organism-based; set-up: dose 7.9-25 mg/kg, route oral; settings: in vivo, 336 h
How it was run: (§1)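 HBV-transgenic mice (strain 1.3.32), 10 per group, randomised; oral gavage once daily for 14 days at 25 or 7.9 mg/kg in NMP:Solutol HS15/saline vehicle; vehicle-only group. Weighed before the first dose and after 3 days; observed one hour after each dose. Tail-vein blood taken before dosing, at day 7 and at day 14 necropsy, each 3 h post-dose, for serum chemistry.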

Mus musculus [2] = test: Toxicity in HBV infected transgenic 1.3.32 mouse assessed as change in serum creatinine level at 7.9 to 25 mg/kg, po qd for 14 days; format: organism-based; set-up: dose 7.9-25 mg/kg, route oral; settings: in vivo, 336 h; how it was run: as §1
Mus musculus [3] = test: Toxicity in HBV infected transgenic 1.3.32 mouse assessed as elevation in serum Na+ level at 7.9 to 25 mg/kg, po qd for 14 days; format: organism-based; set-up: dose 7.9-25 mg/kg, route oral; settings: in vivo, 336 h; how it was run: as §1
Mus musculus [4] = test: Toxicity in HBV infected transgenic 1.3.32 mouse assessed as elevation in serum alanine aminotransferase level at 7.9 to 25 mg/kg, po qd for 14 days; format: organism-based; set-up: dose 7.9-25 mg/kg, route oral; settings: in vivo, 336 h; how it was run: as §1
Mus musculus [5] = test: Toxicity in HBV infected transgenic 1.3.32 mouse assessed as mortality at 7.9 to 25 mg/kg, po qd for 14 days; format: organism-based; set-up: dose 7.9-25 mg/kg, route oral; settings: in vivo, 336 h; how it was run: as §1
Mus musculus [6] = test: Acute toxicity in CL57BL/6 mouse assessed as effect on serum K+ level at 25 mg/kg, iv administered as single dose after 24 hrs; format: organism-based; set-up: dose 25 mg/kg, route intravenous; settings: in vivo
How it was run: (§2)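 Female C57BL/6 mice, four per group, randomized, each given one tail-vein injection of a 2 mg/mL solution in 1:1 NMP:Solutol HS15 diluted with saline; a vehicle-only group served as control. Mice were watched for the first hour and sacrificed at 24 h with necropsy. Serum was collected and run on an automated chemistry and electrolyte analyser.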

Mus musculus [7] = test: Acute toxicity in CL57BL/6 mouse assessed as effect on serum glucose level at 25 mg/kg, iv administered as single dose after 24 hrs; format: organism-based; set-up: dose 25 mg/kg, route intravenous; settings: in vivo; how it was run: as §2
Mus musculus [8] = test: Acute toxicity in CL57BL/6 mouse assessed as effect on serum amylase level at 25 mg/kg, iv administered as single dose after 24 hrs; format: organism-based; set-up: dose 25 mg/kg, route intravenous; settings: in vivo; how it was run: as §2
Mus musculus [9] = test: Acute toxicity in CL57BL/6 mouse assessed as effect on serum alkaline phosphatase level at 25 mg/kg, iv administered as single dose after 24 hrs; format: organism-based; set-up: dose 25 mg/kg, route intravenous; settings: in vivo
How it was run: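 Female C57BL/6 mice, four per group, randomized, each given one tail-vein injection of a 2 mg/mL solution in 1:1 NMP:Solutol HS15 diluted with saline; a vehicle-only group served as control. Serum was collected and run on an automated chemistry and electrolyte analyser.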

Mus musculus [10] = test: Acute toxicity in CL57BL/6 mouse assessed as effect on serum albumin level at 25 mg/kg, iv administered as single dose after 24 hrs; format: organism-based; set-up: dose 25 mg/kg, route intravenous; settings: in vivo; how it was run: as §2
Mus musculus [11] = test: Acute toxicity in CL57BL/6 mouse assessed as effect on serum blood urea nitrogen level at 25 mg/kg, iv administered as single dose after 24 hrs; format: organism-based; set-up: dose 25 mg/kg, route intravenous; settings: in vivo; how it was run: as §2
Mus musculus [12] = test: Acute toxicity in CL57BL/6 mouse assessed as effect on serum alanine aminotransferase level at 25 mg/kg, iv administered as single dose after 24 hrs; format: organism-based; set-up: dose 25 mg/kg, route intravenous; settings: in vivo; how it was run: as §2
Mus musculus [13] = test: Acute toxicity in CL57BL/6 mouse assessed as effect on mean corpuscular at 25 mg/kg, iv administered as single dose after 24 hrs; format: organism-based; set-up: dose 25 mg/kg, route intravenous; settings: in vivo
How it was run: (§3)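 Female C57BL/6 mice, four per group, randomized, each given one tail-vein injection of a 2 mg/mL solution in 1:1 NMP:Solutol HS15 diluted with saline; a vehicle-only group served as control. Mice were watched closely for the first hour and sacrificed at 24 h with necropsy. Whole blood was taken for complete blood counts on an automated haematology analyser.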

Mus musculus [14] = test: Acute toxicity in CL57BL/6 mouse assessed as effect on hematocrit at 25 mg/kg, iv administered as single dose after 24 hrs; format: organism-based; set-up: dose 25 mg/kg, route intravenous; settings: in vivo; how it was run: as §3
Mus musculus [15] = test: Acute toxicity in CL57BL/6 mouse assessed as effect on basophils percent at 25 mg/kg, iv administered as single dose after 24 hrs; format: organism-based; set-up: dose 25 mg/kg, route intravenous; settings: in vivo; how it was run: as §3
Mus musculus [16] = test: Acute toxicity in CL57BL/6 mouse assessed as effect on monocytes count at 25 mg/kg, iv administered as single dose after 24 hrs; format: organism-based; set-up: dose 25 mg/kg, route intravenous; settings: in vivo; how it was run: as §3
Mus musculus [17] = test: Acute toxicity in CL57BL/6 mouse assessed as reduction in platelets count at 25 mg/kg, iv administered as single dose after 24 hrs; format: organism-based; set-up: dose 25 mg/kg, route intravenous; settings: in vivo
How it was run: (§4)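 Female C57BL/6 mice, four per group, randomised; single tail-vein bolus in NMP:Solutol HS15 (1:1) diluted with saline to 2 mg/mL, injected within 10 min of preparation; vehicle-only group. Close observation for the first hour; sacrifice and necropsy at 24 h. Whole-blood complete blood counts and serum chemistry, including total bilirubin and total protein, were measured.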

Mus musculus [18] = test: Acute toxicity in CL57BL/6 mouse assessed as weight loss at 25 mg/kg, iv administered as single dose after 24 hrs; format: organism-based; set-up: dose 25 mg/kg, route intravenous; settings: in vivo; how it was run: as §4
Hepatitis B virus [19] = test: Antiviral activity against entecavir-resistant Hepatitis B virus harboring polymerase L528M, M552V, T532G and S550I mutant in human HepG2 cells assessed as inhibition of HBsAg secretion by ELISA; format: functional, organism-based
Hepatitis B virus [20] = test: Antiviral activity against lamivudine/telbivudine-resistant Hepatitis B virus harboring polymerase L528M and M552V mutant in human HepG2 cells assessed as inhibition of HBsAg secretion by ELISA; format: functional, organism-based
Hepatitis B virus [21] = test: Antiviral activity against lamivudine/telbivudine-resistant Hepatitis B virus harboring polymerase M552I mutant in human HepG2 cells assessed as inhibition of HBsAg secretion by ELISA; format: functional, organism-based
Hepatitis B virus [22] = test: Antiviral activity against adefovir-resistant Hepatitis B virus harboring polymerase N584T mutant in human HepG2 cells assessed as inhibition of HBsAg secretion by ELISA; format: functional, organism-based
Hepatitis B virus [23] = test: Antiviral activity against adefovir-resistant Hepatitis B virus harboring polymerase A529V mutant in human HepG2 cells assessed as inhibition of HBsAg secretion by ELISA; format: functional, organism-based
[24] = Cytotoxicity against human HepG2(2.2.15) cells by MTT assay; format: cell-based
Mus musculus [25] = test: Toxicity in HBV infected transgenic 1.3.32 mouse assessed as change in serum total protein level at 7.9 to 25 mg/kg, po qd for 14 days; format: organism-based; set-up: dose 7.9-25 mg/kg, route oral; settings: in vivo, 336 h; how it was run: as §1
Mus musculus [26] = test: Toxicity in HBV infected transgenic 1.3.32 mouse assessed as change in serum glucose level at 7.9 to 25 mg/kg, po qd for 14 days; format: organism-based; set-up: dose 7.9-25 mg/kg, route oral; settings: in vivo, 336 h; how it was run: as §1
Mus musculus [27] = test: Toxicity in HBV infected transgenic 1.3.32 mouse assessed as change in serum Ca2+ level at 7.9 to 25 mg/kg, po qd for 14 days; format: organism-based; set-up: dose 7.9-25 mg/kg, route oral; settings: in vivo, 336 h; how it was run: as §1
Rattus norvegicus [28] = test: Total body clearance in fasted Sprague-Dawley rat at 5 mg/kg, iv by LC/MS/MS analysis; format: ADME, organism-based; set-up: dose 5 mg/kg, route intravenous; settings: in vivo
How it was run: (§5)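 Male Sprague-Dawley rats, 3 per treatment, carried jugular cannulae and were fasted 12 h with water. Compound was formulated at 2 mg/mL in 1:1 NMP:Solutol HS15 diluted with saline. Dosing was 5 mg/kg iv or 25 mg/kg oral gavage. Blood was drawn predose and at 5, 15, 30 min, 1, 3 and 6 h. Plasma was quantified by LC-MS/MS against an 8-point standard curve.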

Rattus norvegicus [29] = test: Volume of distribution at steady state in fasted Sprague-Dawley rat at 5 mg/kg, iv by LC/MS/MS analysis; format: ADME, organism-based; set-up: dose 5 mg/kg, route intravenous; settings: in vivo; how it was run: as §5
Rattus norvegicus [30] = test: Oral bioavailability in fasted Sprague-Dawley rat at 25 mg/kg after 6 hrs by LC/MS/MS analysis; format: ADME, organism-based; settings: in vivo; how it was run: as §5

In the case of Fc1cccc(Cl)c1C1CC(c2ccc(Cl)cc2)Nc2ncnn21 (racemic), the Activity (Mus musculus [1]) is reported as “Non-toxic”, the Activity (Mus musculus [2]) is reported as “Non-toxic” and the Activity (Mus musculus [3]) is reported as “Toxic”. The Activity (Mus musculus [4]) was “Toxic”, the Activity (Mus musculus [5]) was “Non-toxic” and the Activity (Mus musculus [6]) was “Non-toxic”. For the same compound, the Activity (Mus musculus [7]) was “Non-toxic”, the Activity (Mus musculus [8]) was “Non-toxic” and the Activity (Mus musculus [9]) was “Non-toxic”. For the same compound, the Activity (Mus musculus [10]) was “Non-toxic”, the Activity (Mus musculus [11]) was “Non-toxic” and the Activity (Mus musculus [12]) was “Non-toxic”. For the same compound, the Activity (Mus musculus [13]) was “Non-toxic”, the Activity (Mus musculus [14]) was “Non-toxic” and the Activity (Mus musculus [15]) was “Non-toxic”. For the same compound, the Activity (Mus musculus [16]) was “Non-toxic”, the Activity (Mus musculus [17]) was “Toxic” and the Activity (Mus musculus [18]) was “Non-toxic”. The EC50 (Hepatitis B virus [19]) was 8.3 µM, the EC50 (Hepatitis B virus [20]) was 10.3 µM and the EC50 (Hepatitis B virus [21]) was 9.1 µM. The EC50 (Hepatitis B virus [22]) was 5.6 µM, the EC50 (Hepatitis B virus [23]) was 5.8 µM and the CC50 [24] was greater than 50 µM. The Activity (Mus musculus [25]) was “Non-toxic”, the Activity (Mus musculus [26]) was “Non-toxic” and the Activity (Mus musculus [27]) was “Non-toxic”. It also gave a CL (Rattus norvegicus [28]) of 12 mL/min/kg, a Vdss (Rattus norvegicus [29]) of 1.6 L/kg and an F (Rattus norvegicus [30]) of 31%.
